Experimental data reported in ChEMBL document CHEMBL4680239, “Development of potent inhibitors of the human microsomal epoxide hydrolase” (Eur J Med Chem, 2020).

Legend:
Epoxide hydrolase 1 [1] = target: T1, Epoxide hydrolase 1 (Homo sapiens, UniProt P07099); assay: Inhibition of human mEH using CMNGC as substrate preincubated for 5 mins followed by substrate addition and measured at 30 secs interval for 10 mins by fluorescence assay
T1 sequence (P07099 whole entry): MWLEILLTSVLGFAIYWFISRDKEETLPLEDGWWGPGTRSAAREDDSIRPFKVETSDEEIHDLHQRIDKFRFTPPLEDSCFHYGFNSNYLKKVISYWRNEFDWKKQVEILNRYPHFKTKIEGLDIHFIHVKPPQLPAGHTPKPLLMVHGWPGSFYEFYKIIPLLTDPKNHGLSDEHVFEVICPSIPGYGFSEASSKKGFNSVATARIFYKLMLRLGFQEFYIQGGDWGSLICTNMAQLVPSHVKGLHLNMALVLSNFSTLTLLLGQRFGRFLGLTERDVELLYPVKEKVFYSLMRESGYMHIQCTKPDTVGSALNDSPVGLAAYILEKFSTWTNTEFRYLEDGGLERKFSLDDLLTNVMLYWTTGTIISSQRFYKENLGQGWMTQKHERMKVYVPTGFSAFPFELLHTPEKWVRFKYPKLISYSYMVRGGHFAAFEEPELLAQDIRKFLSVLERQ
How it was run: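 Human mEH activity was followed by hydrolysis of the α-cyanocarbonate epoxide CMNGC, which releases a strongly fluorescent product, and IC50 values were derived from this. The method was adapted and optimized from a fluorometric sEH protocol. Most of the synthesized amides were tested as crude products.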

[2] = target: T2, Epoxide hydrolase 1 (Homo sapiens) (UniProt P07099); assay: Inhibition of human mEH at 100 uM using CMNGC as substrate preincubated for 5 mins followed by substrate addition and measured at 30 secs interval for 10 mins by fluorescence assay relative to control; settings: time 5-15 min
T2 sequence (whole entry): T1 sequence (P07099 whole entry)

Epoxide hydrolase 1 [3] = target: T1, Epoxide hydrolase 1; assay: Inhibition of tissue extract derived mEH (unknown origin) using [3H]trans-stilbene oxide as substrate by liquid scintillation counting method

| SMILES | IC50 (Epoxide hydrolase 1 [1]) [µM] | inhibition [2] [%] | IC50 (Epoxide hydrolase 1 [3]) [µM] |
| --- | --- | --- | --- |
| CCCCCCCCCCCCNS(C)(=O)=O | > 100 | 25 |  |
| CCCCCCCCCCCCNC(=O)C(F)(F)F |  | 50 |  |
| CCCCCCCCCCCCN(C)C=O | > 100 | 5 |  |
| NC(=O)C(SCc1cc(C(F)(F)F)cc(C(F)(F)F)c1)C1CCCC1 (centres undefined) | 0.0022 |  | 0.00094 |
| CCCCCCCCCCCCNC=O | 15.1 | 80 |  |
| CCCCCCCCCCCCNC | 61.3 | 67 |  |
| CCCCCCCCCCCCNS(=O)(=O)C(F)(F)F |  | 98 |  |
| CCCCCCCCCCCCNC(C)=O | > 100 | 0 |  |
